Values belong to the compound of their own block, whether it stands above or below them. Activity calls are given as the source filed them. No cut-off for these calls is given here.
How the values were obtained:
[1] = target: T1, Heparanase (Homo sapiens, UniProt Q9Y251); assay: Inhibition of recombinant HPSE GS3 (unknown origin) using fondaparinux as substrate incubated for 3 hrs in absence of light by WST1 based colorimetry
T1 sequence (Q9Y251 whole entry): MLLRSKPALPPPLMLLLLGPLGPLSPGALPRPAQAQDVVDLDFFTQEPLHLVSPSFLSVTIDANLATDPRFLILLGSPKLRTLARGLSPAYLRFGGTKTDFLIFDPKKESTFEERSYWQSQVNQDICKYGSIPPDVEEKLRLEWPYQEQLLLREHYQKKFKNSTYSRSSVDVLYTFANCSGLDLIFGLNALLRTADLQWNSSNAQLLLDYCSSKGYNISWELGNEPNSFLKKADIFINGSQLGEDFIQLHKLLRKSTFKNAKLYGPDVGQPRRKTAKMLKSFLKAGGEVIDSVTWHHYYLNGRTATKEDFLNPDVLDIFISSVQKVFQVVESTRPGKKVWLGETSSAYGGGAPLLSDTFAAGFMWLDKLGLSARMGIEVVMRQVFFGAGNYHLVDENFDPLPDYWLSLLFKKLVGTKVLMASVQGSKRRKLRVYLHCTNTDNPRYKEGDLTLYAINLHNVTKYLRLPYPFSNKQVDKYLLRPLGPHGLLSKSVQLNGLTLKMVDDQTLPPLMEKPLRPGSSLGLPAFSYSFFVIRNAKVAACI

[2] = test system: HT-1080; assay: Antiproliferative activity against human HT1080 cells after 3 days by SRB assay
[3] = test system: U-87 MG; assay: Antiproliferative activity against human U87MG cells after 3 days by SRB assay
[4] = test system: U2OS; assay: Antiproliferative activity against human U2OS cells after 3 days by SRB assay
[5] = test system: HT-1080; assay: Inhibition of cell invasion in human HT1080 cells at 1 uM after 24 hrs by SRB staining based matrigel invasion chamber assay relative to control; type: functional; details: HT-1080, 24 h
How it was run: (§1)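 HT1080, U87MG and U2OS cells pretreated with compound in complete medium for 24 h, harvested, resuspended in serum-free medium and seeded at 2.5 × 10^4 cells/filter into Growth Factor Reduced Matrigel-coated Transwell upper chambers. Same concentration in both upper and lower chambers. After 24 h, invaded cells SRB-stained and counted under microscope at 40X-100X. Student's 2-tailed t test, P<0.05.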

[6] = test system: U-87 MG; assay: Inhibition of cell invasion in human U87MG cells at 1 uM after 24 hrs by SRB staining based matrigel invasion chamber assay relative to control; type: functional, U-87MG ATCC; how it was run: as §1
[7] = test system: U2OS; assay: Inhibition of cell invasion in human U2OS cells at 1 uM after 24 hrs by SRB staining based matrigel invasion chamber assay relative to control; type: functional; how it was run: as §1
[8] = test system: HT-1080; assay: Downregulation of HPSE1 mRNA expression in human HT1080 cells at 1 uM after 24 hrs by qPCR analysis; type: functional, cell-based
How it was run: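 HT1080 cells treated 24 h with compound at 1 μM. Total RNA extracted and reverse-transcribed. HPSE-1 mRNA quantified by real-time qPCR using the ΔΔCt method, […]. Expressed as percent of untreated cells.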

[9] = test system: HT-1080; assay: Inhibition of cell invasion in human HT1080 cells at 10 uM after 24 hrs by SRB staining based matrigel invasion chamber assay relative to control; type: functional; how it was run: as §1
[10] = test system: U-87 MG; assay: Inhibition of cell invasion in human U87MG cells at 10 uM after 24 hrs by SRB staining based matrigel invasion chamber assay relative to control; type: functional, U-87MG ATCC; how it was run: as §1
[11] = test system: U2OS; details: Homo sapiens, 10 uM
[12] = Antiproliferative activity against human CME1 cells after 72 hrs by cell counting analysis
[13] = test system: A204; assay: Antiproliferative activity against human A204 cells after 72 hrs by cell counting analysis; details: A204, 72 h
[14] = Antiproliferative activity against human CME1 cells assessed as inhibition of cell proliferation at 3.1 uM after 24 hrs by cell counting analysis relative to control; type: functional; parameters: scale not given: the % may be the effect or the level left
How it was run: (§2)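 CME-1 or A204 cells in RPMI plus 10% FBS, exposed to drug in DMSO or solvent alone for 24 h. Proliferation assessed by cell counting and expressed as percent inhibition versus control. DMSO final 0.5% (CME-1) or 0.25% (A204).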

[15] = test system: A204; assay: Antiproliferative activity against human A204 cells assessed as inhibition of cell proliferation at 3.1 uM after 24 hrs by cell counting analysis relative to control; type: functional; parameters: scale not given: the % may be the effect or the level left; how it was run: as §2
[16] = species: Homo sapiens; assay: Anti-invasive activity against human CME1 cells after 24 hrs by SRB staining based matrigel invasion chamber assay; type: functional, cell-based
How it was run: (§3)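 CME-1 or A204 cells pretreated with drug in complete medium for 24 h, then resuspended in serum-free medium and placed in upper chamber of Growth Factor Reduced Matrigel-coated Transwells (1.2 × 10^5 CME-1 or 1.8 × 10^5 A204 cells/filter). Same drug concentration in both upper and lower chambers, 24 h. Invaded cells SRB-stained and counted microscopically. DMSO final 0.5% (CME-1) or 0.25% (A204).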

[17] = test system: A204; assay: Anti-invasive activity against human A204 cells after 24 hrs by SRB staining based matrigel invasion chamber assay; type: functional, cell-based; how it was run: as §3
[18] = species: Homo sapiens; details: 1.5 uM
[19] = test system: A204; details: Homo sapiens, 1.5 uM
[20] = test system: U2OS; assay: Inhibition of cell invasion in human U2OS cells at 10 uM after 24 hrs by SRB staining based matrigel invasion chamber assay relative to control; details: read-out: INH

IC50 [1]: > 10 µM
Structure (SMILES): COc1ccc(C(=O)Nc2ccc(CNc3ccc(-c4nc5cc(CC(=O)NCB(O)O)ccc5o4)cc3F)cc2)cc1Br

IC50 [1]: > 10 µM
Structure (SMILES): COc1ccc(C(=O)Nc2ccc(CNc3ccc(-c4nc5cc(CC(=O)N[C@@H](CCCCN)C(=O)O)ccc5o4)cc3F)cc2)cc1Br

IC50 ([2]; Homo sapiens, HT-1080, 72 h): 3.1 µM | IC50 ([3]; Homo sapiens, U-87 MG, 72 h): 2.7 µM | IC50 ([4]; Homo sapiens, U2OS, 72 h): 2.1 µM
Structure (SMILES): COc1ccc(C(=O)Nc2ccc(CNc3ccc(-c4nc5ccccc5[nH]4)cc3)cc2)cc1Br
inhibition at 1 µM [5]: 50 to 90% | inhibition at 1 µM [6]: 50 to 90% | inhibition at 1 µM [7]: 50 to 90% | Activity [8]: inactive

IC50 ([2]; ht-1080): Not Active | IC50 ([3]; u-87mg atcc): Not Active | IC50 ([4]; u2os): Not Active
Structure (SMILES): COc1ccc(C(=O)Nc2ccc(CNc3ccc(-c4nc5cc(CC(=O)N[C@@H](CCC(=O)O)C(=O)O)ccc5o4)cc3F)cc2)cc1Br
inhibition at 10 µM ([9]; HT-1080, 24 h): 50 to 90% | inhibition at 10 µM [10]: 50 to 90% | inhibition [11]: inactive

IC50 [1]: > 10 µM
Structure (SMILES): COc1ccc(C(=O)Nc2ccc(CNc3ccc(-c4nc5cc(CC(=O)O)ccc5o4)cc3)cc2)cc1Br

IC50 ([2]; Homo sapiens, HT-1080, 72 h): 8.7 µM | IC50 ([3]; Homo sapiens, U-87 MG, 72 h): 2.8 µM | IC50 ([4]; Homo sapiens, U2OS, 72 h): 1.7 µM
Structure (SMILES): COc1ccc(C(=O)Nc2ccc(CNc3ccc(-c4nc5ccccc5[nH]4)cc3F)cc2)cc1Br
inhibition at 1 µM [5]: 50 to 90% | inhibition at 1 µM [6]: 50 to 90% | inhibition at 1 µM [7]: 50 to 90% | IC50 [12]: 3.9 µM | IC50 [13]: 3.4 µM | Activity [14]: 15% | Activity [15]: 5% | Activity [16]: Dose-dependent effect | Activity [17]: Dose-dependent effect | Activity [8]: Active | inhibition [18]: inactive | inhibition [19]: inactive

IC50 ([2]; ht-1080): Not Active | IC50 ([3]; u-87mg atcc): Not Active | IC50 ([4]; u2os): Not Active
Structure (SMILES): COc1ccc(C(=O)Nc2ccc(CNc3ccc(-c4nc5cc(CC(=O)NCC(=O)O)ccc5o4)cc3F)cc2)cc1Br

IC50 [1]: 0.64 µM | IC50 ([2]; ht-1080): Not Active | IC50 ([3]; u-87mg atcc): Not Active | IC50 ([4]; u2os): Not Active
Structure (SMILES): COc1ccc(C(=O)Nc2ccc(CNc3ccc(-c4nc5cc(CC(=O)NCC(=O)O)ccc5[nH]4)cc3F)cc2)cc1Br
inhibition [9]: inactive | inhibition ([10]; U-87MG ATCC): inactive | inhibition at 10 µM [20]: < 50%

IC50 [1]: > 10 µM
Structure (SMILES): COc1ccc(C(=O)Nc2ccc(CNc3ccc(-c4nc5cc(CC(=O)O)ccc5[nH]4)cc3)cc2)cc1Br

Reference: ChEMBL document CHEMBL4325832, “Novel Benzazole Derivatives Endowed with Potent Antiheparanase Activity” (J Med Chem, 2018)
